Assay results taken from ChEMBL document CHEMBL1139901, “Synthesis of new plant growth regulator: N-(fatty acid) O-aryloxyacetyl ethanolamine” (Bioorg Med Chem Lett, 2007).

Key:
[1] = Solubility in ethyl acetate solution; format: physicochemical
[2] = Solubility in chloroform; format: physicochemical
Brassica napus = assay: Stimulation of hypocotyls elongation in rape after 3 days; format: functional; parameters: concentration or dose not given beside the values
Method in brief: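 Rape seeds were cultured at 25 °C in the dark. Hypocotyl length was measured after 3 days and compared with seeds treated with distilled water; two replicates.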

Triticum aestivum = assay: Stimulation of coleoptiles growth in common wheat after 18 to 20 hrs; format: functional; parameters: concentration or dose not given beside the values
Method in brief: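 Wheat coleoptile tips (5 mm) were soaked in distilled water for 1 h to remove endogenous hormone, then cut into 10 segments. Compound in DMF was dried onto 6-cm filter paper and placed in 0.01 mol/L phosphoric acid–citric acid buffer (pH 5) with 2% sucrose, giving 10 mg/L. Ten segments were cultured at 25 °C in the dark for 18–20 h. Length was compared with untreated segments; two replicates.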

[3] = Solubility in ethanol; format: physicochemical
Cucumis sativus = assay: Stimulation of cytyledon expansion in cucumber after 3 days; format: functional; parameters: concentration or dose not given beside the values
Method in brief: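 Soaked cucumber seeds were germinated on 0.7% agar for 3 days in the dark at 26 °C, and cotyledons of similar size were selected. Compound in DMF was dried onto 6-cm filter paper, then distilled water was added to give 10 mg/L. Ten cotyledons were cultured per dish under light (300 Lux, 26 °C). Percent increase was taken over the no-regulator control.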

| SMILES | Solubility [1] | Solubility [2] | Activity (Brassica napus) | Activity (Triticum aestivum) | Solubility [3] | Activity (Cucumis sativus) |
| --- | --- | --- | --- | --- | --- | --- |
| CCCCCCCCCCCCCCCCCC(=O)NCCOC(=O)COc1ccc(Cl)cc1 | 1.54 g | 4.37 g | 71.8% | 5% | 1.88 g | 6.3% |
| CCCCCCCCCCCC(=O)NCCOC(=O)COc1ccc(Cl)cc1Cl | 11 g | 15.1 g | 69% | 17.9% | 10.42 g | 4% |
| CCCCCCCCCCCC(=O)NCCOC(=O)COc1ccc(Cl)cc1 | – | – | 71.8% | 16% | – | 2.9% |
| CCCCCCCCCCCCCCCCCC(=O)NCCOC(=O)COc1ccccc1C | 8.27 g | 53.97 g | 57% | 0.7% | 3.08 g | 5.7% |
| CCCCCCCCCCCCCC(=O)NCCOC(=O)COc1ccc(Cl)cc1Cl | – | – | 68.1% | 8.9% | – | -0.1% |
| CCCCCCCCCCCCCCCCCC(=O)NCCOC(=O)COc1cccc(OC)c1 | 2.67 g | 7.76 g | -1.4% | 5% | 1.99 g | -0.1% |
| CCCCCCCCCCCCCCCC(=O)NCCOC(=O)COc1ccc(Cl)cc1Cl | – | – | 67.3% | 17% | – | 3.5% |
| CCCCCCCCCCCCCCCCCC(=O)NCCOC(=O)COc1ccc(Cl)cc1Cl | 3.54 g | 10.22 g | 73.8% | 7.5% | 1.03 g | 0.7% |
| CCCCCCCCCCCC(=O)NCCOC(=O)COc1ccc(C)cc1 | – | – | 54.9% | 4.1% | – | 5.9% |
| CCCCCCCCCCCCCCCCCC(=O)NCCO [N-(2-HYDROXYETHYL)STEARAMIDE] | 0.03 g | 0.16 g | 35.3% | 2.1% | 0.34 g | 6.2% |
| CCCCCCCCCCCC(=O)NCCO | 0.38 g | 1.76 g | – | – | 9.14 g | – |
| CCCCCCCCCCCCCCCCCC(=O)NCCOC(=O)COc1ccc(C)cc1 | – | – | 38.7% | 3.3% | – | 9.8% |
| O=C(O)COc1ccc(Cl)cc1Cl [2,4-DICHLOROPHENOXYACETIC ACID] | – | – | 65.7% | 28.3% | – | 0.8% |
